# According to publication PMC3696402 (Neuropharmacology, 2013):
# How the values were obtained:
# [1] = test system: C57Bl/6J male mice; experiment: Locomotor activity; type: in vivo
# [2] = test system: histamine H1 GPCRs; conditions: previous studies; ref Bucholtz et al., 2009; cited from earlier work
# [3] = test system: C57Bl/6J male mice; experiment: DOI-elicited head-twitch response; type: in vivo; conditions: for DOI-elicited HTRs after oral administration: 30 mg/kg oral (gavage) 20 min before (−)-DOI 1.0 mg/kg; for Number of head-twitches: 10-min session; for DOI-elicited HTR (responses) after pretreatment: 30 mg/kg i.p. pretreatment before 1 mg/kg (−)-DOI; for ED50 value (±95% CL), 50% attenuation of the DOI-elicited response: i.p. pretreatment before 1 mg/kg (−)-DOI
# Procedure, shortened: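 Male C57Bl/6J mice (Jackson, pair-housed, ~8 weeks old on arrival, ≥1 week acclimation), tested mid-light phase after 30 min room habituation. Test compound or saline (sterile saline, 0.01 ml/g) given i.p. 10 min, or orally by gavage 20 min, before (−)-DOI (0.1–1.0 mg/kg) or saline. Ten min after DOI, head twitches counted over 10 min by a blind observer. ED50 reported with 95% CL.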
# [4] = biological target: T1, 5HT2C receptors (Homo sapiens, UniProt P28335); experiment: PLC activation and [3H]-IP formation in HEK cells; type: cell-based; conditions: for EC50: read-out: 5HT2C EC50±SEM, [3H]-IP formation, 30 min incubation
# T1 sequence (P28335 33-458): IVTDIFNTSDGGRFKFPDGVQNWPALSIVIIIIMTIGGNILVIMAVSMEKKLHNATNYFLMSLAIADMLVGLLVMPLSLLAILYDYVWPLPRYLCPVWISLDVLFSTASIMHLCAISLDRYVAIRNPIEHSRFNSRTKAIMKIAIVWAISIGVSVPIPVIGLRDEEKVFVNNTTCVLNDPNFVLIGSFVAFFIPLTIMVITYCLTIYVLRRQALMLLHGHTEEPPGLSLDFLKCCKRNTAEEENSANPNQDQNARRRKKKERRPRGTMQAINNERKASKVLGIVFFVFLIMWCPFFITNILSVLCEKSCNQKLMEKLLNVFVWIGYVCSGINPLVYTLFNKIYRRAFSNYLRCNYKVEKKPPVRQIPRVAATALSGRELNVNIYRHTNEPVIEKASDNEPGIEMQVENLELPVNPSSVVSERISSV
# [5] = biological target: adenosine, adrenergic, benzodiazepine, cholinergic, dopamine, GABAA, histamine H2, H3, H4, NMDA/PCP, opiate, and serotonin 5-HT1A, 5-HT1B, receptors; experiment: Preliminary off-target binding studies; conditions: read-out: Ki (off-target receptors), comparatively low (Ki > 0.5 μM) or very low (Ki > 1 μM) affinity, initial results, PDSP 2012
# [6] = test system: C57Bl/6J male mice; experiment: Palatable meal eating; type: in vivo; conditions: for Eating (pellets consumed) as % of baseline levels: 24 mg/kg i.p. 15 min before 30-min access to Crunchies; for ED50 value (±95% CL), 50% attenuation of consumption: i.p. 15 min before 30-min access to Crunchies
# Procedure, shortened: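 Singly housed male C57Bl/6J mice (Harlan) with chow and water ad lib. In home cages, 10 sweet pellets (~190 mg, 3.5 kcal/g) were offered five days/week, with access tapered to 30 min/day. After ~2 weeks of stable intake, test compound was given i.p. (2 ml/kg, sterile saline) 15 min before access. Pellets eaten were counted. ED50 reported with 95% CL.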
# [7] = biological target: T1, 5HT2C receptors; experiment: Radioreceptor competition binding, [3H]-mesulergine, HEK membranes; conditions: read-out: 5HT2C Ki ± SEM; [3H]-mesulergine 1.4 nM, 1.0 h at 37°C
# Procedure, shortened: (§1)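 HEK-293 cells transiently transfected (Lipofectamine 2000, 24–48 h) with human receptor cDNA (5HT2C: unedited INI isoform). Membranes in 50 mM Tris, 10 mM MgCl2, 0.1 mM EDTA; 3–5 μg protein per well. Nonspecific binding defined with 10 μM mianserin. Separated by GF/B filtration with five 50 mM Tris-HCl washes, then scintillation counting. Triplicates, at least 3 experiments; IC50 converted to Ki by Cheng–Prusoff.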
# [8] = biological target: T2, 5HT2A receptors (Homo sapiens, UniProt P28223); experiment: Radioreceptor competition binding, [3H]-ketanserin, HEK membranes; conditions: read-out: 5HT2A Ki ± SEM; [3H]-ketanserin 2.0 nM, 1.0 h at 37°C
# T2 sequence (P28223 whole entry): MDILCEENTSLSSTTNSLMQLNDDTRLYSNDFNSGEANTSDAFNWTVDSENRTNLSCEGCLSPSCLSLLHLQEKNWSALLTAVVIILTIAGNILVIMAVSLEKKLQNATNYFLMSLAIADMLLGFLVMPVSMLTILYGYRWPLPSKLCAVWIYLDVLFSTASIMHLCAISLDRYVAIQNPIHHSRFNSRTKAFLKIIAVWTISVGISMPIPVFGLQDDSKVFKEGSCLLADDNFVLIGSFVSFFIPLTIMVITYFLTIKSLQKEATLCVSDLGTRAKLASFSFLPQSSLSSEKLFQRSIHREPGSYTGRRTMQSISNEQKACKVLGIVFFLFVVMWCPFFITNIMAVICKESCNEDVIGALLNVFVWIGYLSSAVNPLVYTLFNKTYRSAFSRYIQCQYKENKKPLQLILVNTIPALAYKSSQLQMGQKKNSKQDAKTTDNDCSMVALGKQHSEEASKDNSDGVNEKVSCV
# Procedure, shortened: as §1
# [9] = biological target: T3, 5HT2B receptors (Homo sapiens, UniProt P41595); experiment: Radioreceptor competition binding, [3H]-mesulergine, HEK membranes; conditions: read-out: 5HT2B Ki ± SEM; [3H]-mesulergine 1.95 nM, 1.0 h at 37°C
# T3 sequence (P41595 whole entry): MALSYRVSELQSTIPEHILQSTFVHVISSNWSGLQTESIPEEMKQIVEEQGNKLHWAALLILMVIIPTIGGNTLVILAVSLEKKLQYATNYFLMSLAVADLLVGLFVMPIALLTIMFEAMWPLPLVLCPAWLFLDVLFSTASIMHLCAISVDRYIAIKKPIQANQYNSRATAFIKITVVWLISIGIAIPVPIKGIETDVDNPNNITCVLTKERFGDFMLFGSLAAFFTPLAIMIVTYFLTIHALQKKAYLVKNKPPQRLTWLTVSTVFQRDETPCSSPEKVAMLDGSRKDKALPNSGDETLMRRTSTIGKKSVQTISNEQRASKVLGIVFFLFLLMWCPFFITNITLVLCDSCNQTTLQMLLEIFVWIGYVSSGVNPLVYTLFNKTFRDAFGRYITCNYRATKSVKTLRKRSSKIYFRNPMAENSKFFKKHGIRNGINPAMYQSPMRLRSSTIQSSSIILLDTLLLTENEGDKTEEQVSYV
# Procedure, shortened: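 Membranes came from HEK-293 cells transfected with 24 μg human 5HT2B cDNA (Lipofectamine 2000, 24–48 h) and collected in 50 mM Tris, 10 mM MgCl2, 0.1 mM EDTA. […] Nonspecific binding: 10 μM mianserin. Filtered on GF/B, washed five times with Tris-HCl, scintillation counted. Triplicates, ≥3 experiments.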
# [10] = biological target: T2, 5HT2A receptors; experiment: PLC activation and [3H]-IP formation in HEK cells; type: cell-based; conditions: for 5HT2A Function (activation of PLC/IP formation): at 10 μM
# [11] = biological target: T3, 5HT2B receptors; experiment: PLC activation and [3H]-IP formation in HEK cells; type: cell-based; conditions: at 10 μM
# [12] = 30 mg/kg oral pretreatment before 1.0 mg/kg DOI
# [13] = 3 mg/kg i.p. with DOI (1 mg/kg)
# [14] = 10 mg/kg i.p. with DOI (1 mg/kg)
# [15] = 10 mg/kg i.p. with saline (no DOI)
# [16] = 30 mg/kg i.p. with DOI (1 mg/kg)
# [17] = 30 mg/kg i.p. with saline (no DOI)
Compound,"Distance travelled (mean ± s.e.m.) [1, 12] [cm]",Affinity at histamine H1 GPCRs [2],DOI-elicited HTRs after oral administration [3],Function at the 5HT2C receptor (efficacy compared to 5HT) [4],EC50 [4] [µM],Ki [5] [µM],Eating (pellets consumed) as % of baseline levels [6] [%],"ED50 value (±95% CL), 50% attenuation of consumption [6]",Ki [7] [µM],Ki [8] [µM],"Distance travelled (mean ± s.e.m.) [1, 13] [cm]","Distance travelled (mean ± s.e.m.) [1, 14] [cm]","Distance travelled (mean ± s.e.m.) [1, 15] [cm]","Distance travelled (mean ± s.e.m.) [1, 16] [cm]","Distance travelled (mean ± s.e.m.) [1, 17] [cm]",Ki [9] [µM],5HT2A Function (activation of PLC/IP formation) [10],DOI-elicited HTR (responses) after pretreatment [3],"ED50 value (±95% CL), 50% attenuation of the DOI-elicited response [3]",5HT2B Function (activation of PLC/IP formation) [11],other results
"CN(C)[C@H]1Cc2ccccc2[C@H](c2ccc(Cl)cc2)C1 (stereo in doubt) [(±) p-Cl-PAT, racemic trans-4-(4′-chlorophenyl)-N,N-dimethyl-2-aminotetralin]",1662 ± 468,high affinity,13.25,,,,,,,,,,,,,,,,,,
"COc1cc(CC(C)N)c(OC)cc1I.Cl (single isomer, unassigned; (-)) [(−)-DOI, (−)-2,5-dimethoxy-4-iodoamphetamine hydrochloride, reference compound]",,,,,,,,,,,,,,,,,,,,,"Distance travelled (mean ± s.e.m.) ([1]; saline pretreatment, (−)-DOI 0.1 mg/kg): 2829 ± 481 cm; Distance travelled (mean ± s.e.m.) ([1]; saline pretreatment, (−)-DOI 0.3 mg/kg): 2804 ± 353 cm; Distance travelled (mean ± s.e.m.) ([1]; saline pretreatment, (−)-DOI 1.0 mg/kg): 3626 ± 392 cm; Number of head-twitches ([3]; 0.1 mg/kg (−)-DOI preceded by a saline injection): 6; Number of head-twitches ([3]; 0.3 mg/kg (−)-DOI preceded by a saline injection): 22; Number of head-twitches ([3]; 1.0 mg/kg (−)-DOI preceded by a saline injection): 45; Number of HTRs ([3]; (−)-DOI 1.0 mg/kg following oral saline administration): 37.5"
"CN(C)[C@@H]1Cc2ccccc2[C@@H](c2ccccc2)C1 (relative stereo) [(−)-trans-PAT, (−)-(2S, 4R)-trans-4-phenyl-N,N-dimethyl-2-aminotetralin, reference compound]",,high affinity,,,,,,,,,,,,,,,,,,,
"CN(C)[C@H]1Cc2ccccc2[C@H](c2ccc(Cl)cc2)C1 (stereo in doubt) [(+)-p-Cl-PAT, (+)-(2R, 4S)-trans-4-(4′-chlorophenyl)-N,N-dimethyl-2-aminotetralin]",1586 ± 398,,8.5,partial agonists,0.14 ± 0.02,> 0.5,15.9,14.8 (11.8–18.7) mg/kg,0.045 ± 0.007,0.042 ± 0.006,3523 ± 518,2557 ± 99,2142 ± 124,1329 ± 434,870 ± 502,0.08 ± 0.01,No Activation,3.3,8.2 (5.4–12.4) mg/kg,No Activation ^1,Potency at 5HT2C relative to (−)-p-Cl-PAT ([4]; ratio of EC50 values): about 12 times; Distance travelled (mean ± s.e.m.) ([1]; 3 mg/kg i.p. with saline (no DOI)): 2216 ± 98 cm; pA2 (competitive antagonism of 5HT activation of 5HT2A-mediated [3H]-IP formation) ([10]; Schild analysis versus 5HT): 6.21 ± 0.55
"CN(C)[C@@H]1Cc2ccccc2[C@@H](c2ccc(Cl)cc2)C1 (stereo in doubt) [(−)-p-Cl-PAT, (−)-(2S, 4R)-trans-4-(4′-chlorophenyl)-N,N-dimethyl-2-aminotetralin]",1944 ± 654,,18.25,partial agonists,1.65 ± 0.149,> 0.5,36.4,21.3 (18.5–24.4) mg/kg,0.13 ± 0.016,0.24 ± 0.032,3386 ± 150,3064 ± 309,3097 ± 937,1889 ± 191,1994 ± 165,0.3 ± 0.03,No Activation ^1,13,20.1 (14.0–28.8) mg/kg,No Activation ^1,
